Experimental data published in ChEMBL document CHEMBL4261538, “Synthesis and molecular docking studies of xanthone attached amino acids as potential antimicrobial and anti-inflammatory agents” (Medchemcomm, 2017).
Values after ≈ are worked out from the molar mass of the structure shown.

How the values were obtained:
[1] = test system: Staphylococcus aureus; experiment: Antibacterial activity against Staphylococcus aureus at 100 ug/ml incubated for 24 hrs by agar well diffusion method; type: functional; conditions: read-out: DIZ
Procedure, shortened: (§1)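 Bacteria grown in nutrient broth at 37 °C for 24 h, then subcultured at room temperature. Compounds dissolved in DMSO at 5 mg mL⁻¹ and 5–20 µL added to 6 mm wells, giving 25, 50, 75, 100 µg per well. Gentamicin was the positive control and DMSO the negative control. Plates held at 37 °C for 24 h, then inhibition zone diameter (mm) measured. Values are means of three determinations.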

[2] = test system: Fusarium oxysporum; experiment: Antifungal activity against Fusarium oxysporum at 100 ug/ml incubated for 48 hrs by agar well diffusion method; type: functional; conditions: read-out: DIZ
Procedure, shortened: (§2)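 Compounds dissolved in DMSO at 5 mg mL⁻¹ and 5–20 µL added to 6 mm wells, giving 25, 50, 75, 100 µg per well. Bavistin was the positive control and DMSO the negative control. Plates incubated at 28 °C for 48 h, then inhibition zone diameter (mm) measured. Values are means of three determinations.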

[3] = test system: Candida albicans; experiment: Antifungal activity against Candida albicans incubated for 48 to 72 hrs by microdilution method; type: functional
Procedure, shortened: (§3)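 Sabouraud agar plates inoculated with fungal suspension at 10⁵ CFU mL⁻¹ plus serially diluted compounds and bavistin reference, both in DMSO. Incubated at 25 °C for 48–72 h. MIC is the lowest concentration completely inhibiting growth. Values are means of three determinations.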

[4] = test system: Staphylococcus aureus; experiment: Induction of cell membrane damage in Staphylococcus aureus assessed as cell content leakage at MIC by spectrophotometric method; type: functional, organism-based; conditions: TDE = time-dependent effect
Procedure, shortened: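 Log-phase S. aureus inoculated into 0.1% sterile peptone water, with an untreated control, and held at 37 °C for 0, 30, 60 and 120 min. 1 mL of broth centrifuged and supernatant OD read at 260 nm to measure released DNA. Run in triplicate, repeated three times.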

[5] = test system: Candida albicans; experiment: Antifungal activity against Candida albicans at 100 ug/ml incubated for 48 hrs by agar well diffusion method; type: functional; conditions: read-out: DIZ; procedure, shortened: as §2
[6] = test system: Fusarium oxysporum; experiment: Antifungal activity against Fusarium oxysporum at 75 ug/ml incubated for 48 hrs by agar well diffusion method; type: functional; conditions: read-out: DIZ; procedure, shortened: as §2
[7] = test system: Staphylococcus aureus; experiment: Antibacterial activity against Staphylococcus aureus at 75 ug/ml incubated for 24 hrs by agar well diffusion method; type: functional; conditions: read-out: DIZ; procedure, shortened: as §1
[8] = test system: Escherichia coli; experiment: Antibacterial activity against Escherichia coli incubated for 24 hrs by microdilution method; type: functional
[9] = test system: Klebsiella pneumoniae; experiment: Antibacterial activity against Klebsiella pneumoniae at 50 ug/ml incubated for 24 hrs by agar well diffusion method; type: functional; conditions: read-out: DIZ; procedure, shortened: as §1
[10] = test system: Bacillus subtilis; experiment: Antibacterial activity against Bacillus subtilis at 100 ug/ml incubated for 24 hrs by agar well diffusion method; type: functional; conditions: read-out: DIZ; procedure, shortened: as §1
[11] = test system: Escherichia coli; experiment: Antibacterial activity against Escherichia coli at 50 ug/ml incubated for 24 hrs by agar well diffusion method; type: functional; conditions: read-out: DIZ; procedure, shortened: as §1
[12] = test system: Aspergillus niger; experiment: Antifungal activity against Aspergillus niger at 25 ug/ml incubated for 48 hrs by agar well diffusion method; type: functional; conditions: read-out: DIZ; procedure, shortened: as §2
[13] = test system: Aspergillus niger; experiment: Antifungal activity against Aspergillus niger at 100 ug/ml incubated for 48 hrs by agar well diffusion method; type: functional; conditions: read-out: DIZ; procedure, shortened: as §2
[14] = test system: Klebsiella pneumoniae; experiment: Antibacterial activity against Klebsiella pneumoniae at 100 ug/ml incubated for 24 hrs by agar well diffusion method; type: functional; conditions: read-out: DIZ; procedure, shortened: as §1
[15] = test system: Aspergillus niger; experiment: Antifungal activity against Aspergillus niger at 50 ug/ml incubated for 48 hrs by agar well diffusion method; type: functional; conditions: read-out: DIZ; procedure, shortened: as §2
[16] = test system: Fusarium oxysporum; experiment: Antifungal activity against Fusarium oxysporum at 50 ug/ml incubated for 48 hrs by agar well diffusion method; type: functional; conditions: read-out: DIZ; procedure, shortened: as §2
[17] = test system: Escherichia coli; experiment: Antibacterial activity against Escherichia coli at 100 ug/ml incubated for 24 hrs by agar well diffusion method; type: functional; conditions: read-out: DIZ; procedure, shortened: as §1
[18] = test system: Aspergillus niger; experiment: Antifungal activity against Aspergillus niger incubated for 48 to 72 hrs by microdilution method; type: functional; procedure, shortened: as §3
[19] = test system: Candida albicans; experiment: Antifungal activity against Candida albicans at 75 ug/ml incubated for 48 hrs by agar well diffusion method; type: functional; conditions: read-out: DIZ; procedure, shortened: as §2
[20] = test system: Escherichia coli; experiment: Antibacterial activity against Escherichia coli at 75 ug/ml incubated for 24 hrs by agar well diffusion method; type: functional; conditions: read-out: DIZ; procedure, shortened: as §1
[21] = test system: Klebsiella pneumoniae; experiment: Antibacterial activity against Klebsiella pneumoniae at 25 ug/ml incubated for 24 hrs by agar well diffusion method; type: functional; conditions: read-out: DIZ; procedure, shortened: as §1
[22] = test system: Aspergillus niger; experiment: Antifungal activity against Aspergillus niger at 75 ug/ml incubated for 48 hrs by agar well diffusion method; type: functional; conditions: read-out: DIZ; procedure, shortened: as §2
[23] = test system: Klebsiella pneumoniae; experiment: Antibacterial activity against Klebsiella pneumoniae at 75 ug/ml incubated for 24 hrs by agar well diffusion method; type: functional; conditions: read-out: DIZ; procedure, shortened: as §1
[24] = test system: Candida albicans; experiment: Antifungal activity against Candida albicans at 50 ug/ml incubated for 48 hrs by agar well diffusion method; type: functional; conditions: read-out: DIZ; procedure, shortened: as §2
[25] = test system: Bacillus subtilis; experiment: Antibacterial activity against Bacillus subtilis at 50 ug/ml incubated for 24 hrs by agar well diffusion method; type: functional; conditions: read-out: DIZ; procedure, shortened: as §1
[26] = test system: Erythrocyte; experiment: Anti-inflammatory activity in human RBC assessed as inhibition of hypotonic solution-induced hemolysis after 10 mins by spectrophotometric method; type: functional, cell-based
Procedure, shortened: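 Human blood (heparinized) washed with 0.9% saline, packed cells made into a 40% v/v stock in isotonic phosphate buffer (154 mM NaCl, 10 mM sodium phosphate, pH 7.4). Stock RBC mixed with hypotonic buffer (50 mM NaCl, 10 mM phosphate, pH 7.4) plus sample at 20–100 µg mL⁻¹.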

[27] = test system: Bacillus subtilis; experiment: Antibacterial activity against Bacillus subtilis at 25 ug/ml incubated for 24 hrs by agar well diffusion method; type: functional; conditions: read-out: DIZ; procedure, shortened: as §1
[28] = test system: Staphylococcus aureus; experiment: Antibacterial activity against Staphylococcus aureus at 50 ug/ml incubated for 24 hrs by agar well diffusion method; type: functional; conditions: read-out: DIZ; procedure, shortened: as §1
[29] = test system: Staphylococcus aureus; experiment: Antibacterial activity against Staphylococcus aureus at 25 ug/ml incubated for 24 hrs by agar well diffusion method; type: functional; conditions: read-out: DIZ; procedure, shortened: as §1
[30] = test system: Staphylococcus aureus; experiment: Antibacterial activity against Staphylococcus aureus incubated for 24 hrs by microdilution method; type: functional
[31] = test system: Fusarium oxysporum; experiment: Antifungal activity against Fusarium oxysporum at 25 ug/ml incubated for 48 hrs by agar well diffusion method; type: functional; conditions: read-out: DIZ; procedure, shortened: as §2
[32] = test system: Bacillus subtilis; experiment: Antibacterial activity against Bacillus subtilis incubated for 24 hrs by microdilution method; type: functional
[33] = test system: Klebsiella pneumoniae; experiment: Antibacterial activity against Klebsiella pneumoniae incubated for 24 hrs by microdilution method; type: functional
[34] = test system: Candida albicans; experiment: Antifungal activity against Candida albicans at 25 ug/ml incubated for 48 hrs by agar well diffusion method; type: functional; conditions: read-out: DIZ; procedure, shortened: as §2
[35] = test system: Bacillus subtilis; experiment: Antibacterial activity against Bacillus subtilis at 75 ug/ml incubated for 24 hrs by agar well diffusion method; type: functional; conditions: read-out: DIZ; procedure, shortened: as §1
[36] = test system: Fusarium oxysporum; experiment: Antifungal activity against Fusarium oxysporum incubated for 48 to 72 hrs by microdilution method; type: functional; procedure, shortened: as §3
[37] = test system: Escherichia coli; experiment: Antibacterial activity against Escherichia coli at 25 ug/ml incubated for 24 hrs by agar well diffusion method; type: functional; conditions: read-out: DIZ; procedure, shortened: as §1

Structure (SMILES) | zone of inhibition at 100 µg/mL [1] | zone of inhibition at 100 µg/mL [2] | MIC [3] | Activity [4] | zone of inhibition at 100 µg/mL [5] | zone of inhibition at 75 µg/mL [6] | zone of inhibition at 75 µg/mL [7] | MIC [8] | zone of inhibition at 50 µg/mL [9] | zone of inhibition at 100 µg/mL [10] | zone of inhibition at 50 µg/mL [11] | zone of inhibition at 25 µg/mL [12] | zone of inhibition at 100 µg/mL [13] | zone of inhibition at 100 µg/mL [14] | zone of inhibition at 50 µg/mL [15] | zone of inhibition at 50 µg/mL [16] | zone of inhibition at 100 µg/mL [17] | MIC [18] | zone of inhibition at 75 µg/mL [19] | zone of inhibition at 75 µg/mL [20] | other results
CC(C)(C)OC(=O)N[C@@H](Cc1ccc(O)cc1)C(=O)Oc1ccc2c(=O)c3ccccc3oc2c1 | 36 mm | 42 mm | 24 µg/mL (≈ 50.5 µM) | Tde | 37 mm | 36 mm | 32 mm | 19 µg/mL (≈ 40 µM) | 24 mm | 37 mm | 27 mm | 22 mm | 41 mm | 34 mm | 30 mm | 29 mm | 36 mm | 22 µg/mL (≈ 46.3 µM) | 34 mm | 33 mm | zone of inhibition at 25 µg/mL [21]: 18 mm; zone of inhibition at 75 µg/mL [22]: 37 mm; zone of inhibition at 75 µg/mL [23]: 30 mm; zone of inhibition at 50 µg/mL [24]: 29 mm; zone of inhibition at 50 µg/mL [25]: 28 mm; IC50 [26]: 32 µg/mL (≈ 67.3 µM); zone of inhibition at 25 µg/mL [27]: 20 mm; zone of inhibition at 50 µg/mL [28]: 26 mm; zone of inhibition at 25 µg/mL [29]: 20 mm; MIC [30]: 21 µg/mL (≈ 44.2 µM); zone of inhibition at 25 µg/mL [31]: 22 mm; MIC [32]: 20 µg/mL (≈ 42.1 µM); MIC [33]: 24 µg/mL (≈ 50.5 µM); zone of inhibition at 25 µg/mL [34]: 20 mm; zone of inhibition at 75 µg/mL [35]: 35 mm; MIC [36]: 22 µg/mL (≈ 46.3 µM); zone of inhibition at 25 µg/mL [37]: 20 mm
Cl.O=C(Oc1ccc2c(=O)c3ccccc3oc2c1)[C@@H]1CCCN1 | 35 mm | 35 mm | 28 µg/mL | Tde | 34 mm | 29 mm | 31 mm | 24 µg/mL | 28 mm | 37 mm | 25 mm | 17 mm | 33 mm | 38 mm | 24 mm | 24 mm | 39 mm | 27 µg/mL | 27 mm | 32 mm | zone of inhibition at 25 µg/mL [21]: 18 mm; zone of inhibition at 75 µg/mL [22]: 30 mm; zone of inhibition at 75 µg/mL [23]: 33 mm; zone of inhibition at 50 µg/mL [24]: 22 mm; zone of inhibition at 50 µg/mL [25]: 26 mm; IC50 [26]: 36 µg/mL; zone of inhibition at 25 µg/mL [27]: 18 mm; zone of inhibition at 50 µg/mL [28]: 27 mm; zone of inhibition at 25 µg/mL [29]: 20 mm; MIC [30]: 26 µg/mL; zone of inhibition at 25 µg/mL [31]: 20 mm; MIC [32]: 25 µg/mL; MIC [33]: 26 µg/mL; zone of inhibition at 25 µg/mL [34]: 16 mm; zone of inhibition at 75 µg/mL [35]: 32 mm; MIC [36]: 28 µg/mL; zone of inhibition at 25 µg/mL [37]: 20 mm
